Published values of several laboratories.
Each line is one published result; the experiments were not run side by side.
Target: Tyrosine-protein kinase Blk (BLK, Homo sapiens, UniProt P51451)

CO[C@@H]1[C@H](N(C)C(=O)c2ccccc2)C[C@H]2O[C@]1(C)n1c3ccccc3c3c4c(c5c6ccccc6n2c5c31)C(=O)NC4 — inhibition (enzyme activity, inhibitor; 1 µM): 79%
Cc1ccc(NC(=O)c2ccnc(C(F)(F)F)c2)cc1-c1cc(OCCO)nc(N2CCOCC2)c1 — remaining binding (binding, competition with immobilised ligand; 1 µM): 100%
C1=C/COCc2cc(ccc2OCCN2CCCC2)Nc2nccc(n2)-c2cccc(c2)COC/1 — remaining binding (binding; 0.1 µM): 97%
COc1ccc2oc(-c3ccc4nc(N)oc4c3)c/c(=N\c3ccccc3NC(=O)CCN)c2c1 — remaining binding (binding; 1 µM): 92%
CC(C)S(=O)(=O)c1ccc2nccc(Nc3ccc4sc(C5CCCC5)nc4c3)c2c1 — activity vs control (enzyme activity, inhibitor; 1 µM): 80%
CCCCC(=O)Nc1ccc(-c2ccc3ncn(CCC)c(=O)c3c2)cn1 — remaining binding (binding, competition with immobilised ligand; 0.5 µM): 83%
CC#CC(=O)N1CCC[C@H]1c1nc(-c2ccc(C(=O)Nc3ccccn3)cc2)c2c(N)nccn12 — inhibition (enzyme activity, inhibitor; 1 µM): 47%
C[C@H]1CC[C@H](n2c3cnccc3c3cnc(Nc4ccc5c(n4)CCN(C(=O)CO)C5)nc32)CC1 — remaining binding (cell-free assay, competition with immobilised ligand; 1 µM): 53%
